The record followed here is ChEMBL document CHEMBL2034977, “Discovery of CX-6258. A Potent, Selective, and Orally Efficacious pan-Pim Kinases Inhibitor” (ACS Med Chem Lett, 2012).

What all share (type): ADME, organism-based
Data set [1] in a line: Volume of distribution in iv dosed mouse. The following applies: in vivo. In outline:
(§1)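 Mouse pharmacokinetics after IV and oral dosing. Vehicle D5W. Clearance, volume of distribution, half-life, AUC over 0−24 h and oral bioavailability were derived. Each value is the average of four animals.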

Data set [2] is described as follows: Oral bioavailability in mouse. Particulars: in vivo; call rule not given here. The essentials: as §1
Data set [3] is described as follows: Clearance in iv dosed mouse. Particulars: in vivo. The essentials:
as §1

Data set [4] in a line: AUC (0 to 24 hrs) in po dosed mouse. Also on record: time < 24 hr, route oral. Particulars: plasma. The essentials: as §1
Data set [5] is filed under the species Mus musculus. Briefly: Drug metabolism in mouse assessed as formation of 3-((5-(3-(1,4-diazepane-1-carbonyl)phenyl)furan-2-yl)methylene)-5-chloroindolin-2-one. Particulars: in vivo.
The nature of data set [6]: Half life in iv dosed mouse. The following applies: in vivo. In outline:
as §1

In turn, `CN1CCCN(C(=O)c2cccc(-c3ccc(/C=C4/C(=O)Nc5ccc(Cl)cc54)o3)c2)CC1` returned a Vd in data set [1] of 85 L/kg. The same molecule came in with a bioavailability in data set [2] of 23%. Besides, the clearance in data set [3] is 35 mL/min/kg. For the same molecule, the AUC(0-t) at 24 h in data set [4] is 1020 ng·h/mL. Besides, the Drug metabolism result in data set [5] is reported as “Active”. Further, in data set [6], the half-life is 27 h.

In general, Vd refers to the apparent volume that relates the amount in the body to the concentration in plasma or blood. The low end stands for confinement near the circulation, the high end for extensive tissue distribution. What is called bioavailability is the share of a dose that reaches the circulation, judged against a reference dose that is usually intravenous. Lower therefore signals poor availability. What is called clearance is the rate of elimination divided by the concentration. High values mean efficient removal, low ones inefficient removal. As usually defined, the AUC(0-t) is exposure summed from dosing to a finite time, without extrapolation to infinity. Low readings indicate low exposure, high ones high exposure. Broadly, the half-life is how long it takes for the measured level to halve. The low end stands for fast loss, the high end for slow loss.
